In ChEMBL document CHEMBL1156338 (J Med Chem, 2010):
pIC50, pKd, pKi: −log10 of the molar value.

Key:
[1] = molecular target: Cytochrome P450 2D6 (Homo sapiens, UniProt P10635); assay: Inhibition of CYP2D6 in human liver microsomes; type: ADME, Microsome
[2] = molecular target: T1, Mitogen-activated protein kinase 12 (Homo sapiens, UniProt P53778); assay: Inhibition of p38-gamma
T1 sequence (P53778 whole entry): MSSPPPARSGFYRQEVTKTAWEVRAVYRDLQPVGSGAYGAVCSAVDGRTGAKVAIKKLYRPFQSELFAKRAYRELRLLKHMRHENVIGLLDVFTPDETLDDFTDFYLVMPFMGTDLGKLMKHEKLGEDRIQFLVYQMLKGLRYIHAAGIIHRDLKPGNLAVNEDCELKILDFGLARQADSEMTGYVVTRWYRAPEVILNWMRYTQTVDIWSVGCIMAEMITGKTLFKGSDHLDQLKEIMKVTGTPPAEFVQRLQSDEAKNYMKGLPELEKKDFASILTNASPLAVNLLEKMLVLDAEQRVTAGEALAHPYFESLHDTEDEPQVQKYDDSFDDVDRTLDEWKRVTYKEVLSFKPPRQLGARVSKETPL

[3] = AUC (0 to infinity) in Sprague-Dawley rat at 2 mg/kg, po; type: ADME, organism-based; design: time infinity, dose 2 mg/kg, route oral; details: plasma
[4] = molecular target: T2, Nuclear receptor subfamily 1 group I member 2 (Homo sapiens, UniProt O75469); assay: Transactivation of human PXR expressed in HepG2 cells at 2 uM after 24 hrs by luciferase reporter gene assay relative to rifampin; type: cell-based; details: hepg2, 24 h
T2 sequence (O75469 whole entry): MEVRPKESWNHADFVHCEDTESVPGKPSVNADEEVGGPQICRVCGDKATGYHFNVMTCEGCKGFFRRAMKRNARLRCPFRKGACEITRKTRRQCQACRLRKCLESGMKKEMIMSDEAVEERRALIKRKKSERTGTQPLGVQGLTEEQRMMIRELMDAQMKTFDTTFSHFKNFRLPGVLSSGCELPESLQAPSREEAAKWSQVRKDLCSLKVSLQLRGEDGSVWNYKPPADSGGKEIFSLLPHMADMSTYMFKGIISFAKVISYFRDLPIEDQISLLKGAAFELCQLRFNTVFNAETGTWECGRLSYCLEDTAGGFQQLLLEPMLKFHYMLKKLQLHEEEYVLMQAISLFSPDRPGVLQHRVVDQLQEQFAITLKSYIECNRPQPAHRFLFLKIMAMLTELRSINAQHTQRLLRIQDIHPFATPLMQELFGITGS
In short: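 HepG2 cells transfected with a CYP3A4-promoter luciferase reporter and human PXR cDNA. Compound added from DMSO stocks to final 2 and 10 μM in buffer and incubated 24 h. Luciferase activity read by chemiluminescence and reported as percent of the rifampin (10 μM) positive control.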

[5] = molecular target: T3, RAF proto-oncogene serine/threonine-protein kinase (Homo sapiens, UniProt P04049); assay: Inhibition of RAF1 at 1 uM relative to control
[6] = Cmax in porcine type 2 collagen-induced arthritis Lewis rat model at 0.01 to 1 mg/kg, po; type: ADME, organism-based; design: dose 0.01-1 mg/kg, route oral; details: in vivo
[7] = molecular target: T3, RAF proto-oncogene serine/threonine-protein kinase; assay: Binding affinity to RAF1
[8] = Plasma protein binding in human by ultrafiltration method; type: ADME, cell-free; details: read-out: PPB (converted)
[9] = molecular target: T4, Mitogen-activated protein kinase 11 (Homo sapiens, UniProt Q15759); assay: Inhibition of p38beta
[10] = AUC (0 to 24 hrs) in porcine type 2 collagen-induced arthritis Lewis rat model at 0.01 to 1 mg/kg, po; type: ADME, organism-based; design: dose 0.01-1 mg/kg, route oral; details: in vivo
[11] = in vitro; details: human, Caco-2
[12] = molecular target: Mitogen-activated protein kinase 14 (Homo sapiens, UniProt Q16539); assay: Inhibition of p38alpha at 1 uM relative to control
[13] = system: V79; assay: Genotoxicity in Chinese hamster V79 cells by micronucleus test; type: toxicity, cell-based, Cricetulus griseus
[14] = molecular target: T5, Cytochrome P450 2B6 (Homo sapiens, UniProt P20813); assay: Induction of CYP2B6 in human hepatocytes at 25 uM; type: ADME, cell-based, Hepatocyte
T5 sequence (P20813 whole entry): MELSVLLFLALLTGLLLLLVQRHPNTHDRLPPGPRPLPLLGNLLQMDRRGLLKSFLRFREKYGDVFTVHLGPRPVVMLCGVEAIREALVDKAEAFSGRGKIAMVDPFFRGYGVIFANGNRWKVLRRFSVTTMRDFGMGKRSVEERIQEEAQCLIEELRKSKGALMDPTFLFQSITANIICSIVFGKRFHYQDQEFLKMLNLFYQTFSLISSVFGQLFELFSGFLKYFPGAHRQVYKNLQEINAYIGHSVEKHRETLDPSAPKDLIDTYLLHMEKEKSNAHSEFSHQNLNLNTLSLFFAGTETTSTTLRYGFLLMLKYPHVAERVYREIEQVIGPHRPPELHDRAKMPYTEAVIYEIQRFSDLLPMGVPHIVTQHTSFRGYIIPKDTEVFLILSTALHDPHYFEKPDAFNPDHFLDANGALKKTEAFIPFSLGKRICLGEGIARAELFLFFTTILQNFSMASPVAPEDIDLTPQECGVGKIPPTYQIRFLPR

[15] = molecular target: T6, Platelet-derived growth factor receptor alpha (Homo sapiens, UniProt P16234); assay: Binding affinity to PDGFRalpha
[16] = Plasma protein binding in rat by ultrafiltration method; type: ADME, cell-free; details: read-out: PPB (converted)
[17] = molecular target: T4, Mitogen-activated protein kinase 11; assay: Inhibition of p38beta at 1 uM relative to control
[18] = molecular target: T6, Platelet-derived growth factor receptor alpha; assay: Inhibition of PDGFRalpha at 1 uM relative to control

T4 sequence (Q15759 whole entry): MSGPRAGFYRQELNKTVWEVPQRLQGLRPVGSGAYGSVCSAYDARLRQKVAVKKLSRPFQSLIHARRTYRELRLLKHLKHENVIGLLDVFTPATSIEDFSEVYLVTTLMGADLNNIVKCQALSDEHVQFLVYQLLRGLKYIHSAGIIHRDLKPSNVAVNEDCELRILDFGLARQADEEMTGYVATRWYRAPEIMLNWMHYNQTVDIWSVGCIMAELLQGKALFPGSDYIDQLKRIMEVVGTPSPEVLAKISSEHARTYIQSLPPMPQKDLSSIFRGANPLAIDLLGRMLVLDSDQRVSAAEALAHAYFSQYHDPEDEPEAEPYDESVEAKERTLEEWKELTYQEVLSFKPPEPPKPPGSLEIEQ
T3 sequence (P04049 whole entry): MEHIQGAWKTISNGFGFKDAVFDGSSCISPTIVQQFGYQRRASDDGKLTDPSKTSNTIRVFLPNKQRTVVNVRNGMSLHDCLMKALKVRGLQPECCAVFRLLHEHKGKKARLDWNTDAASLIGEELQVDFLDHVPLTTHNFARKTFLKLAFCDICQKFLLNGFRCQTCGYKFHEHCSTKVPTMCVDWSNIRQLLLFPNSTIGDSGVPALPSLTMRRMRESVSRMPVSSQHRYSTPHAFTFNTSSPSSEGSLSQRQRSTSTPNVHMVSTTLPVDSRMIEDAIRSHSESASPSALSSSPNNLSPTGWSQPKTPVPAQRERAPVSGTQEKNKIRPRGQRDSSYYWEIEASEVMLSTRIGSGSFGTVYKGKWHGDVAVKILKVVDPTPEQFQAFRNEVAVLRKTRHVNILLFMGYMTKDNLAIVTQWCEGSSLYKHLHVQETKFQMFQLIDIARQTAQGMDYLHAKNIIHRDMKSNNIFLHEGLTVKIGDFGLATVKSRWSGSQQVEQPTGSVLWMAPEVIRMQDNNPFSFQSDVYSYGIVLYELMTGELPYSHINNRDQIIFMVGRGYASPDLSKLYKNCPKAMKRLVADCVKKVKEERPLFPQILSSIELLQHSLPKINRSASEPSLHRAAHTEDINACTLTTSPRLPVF
T6 sequence (P16234 whole entry): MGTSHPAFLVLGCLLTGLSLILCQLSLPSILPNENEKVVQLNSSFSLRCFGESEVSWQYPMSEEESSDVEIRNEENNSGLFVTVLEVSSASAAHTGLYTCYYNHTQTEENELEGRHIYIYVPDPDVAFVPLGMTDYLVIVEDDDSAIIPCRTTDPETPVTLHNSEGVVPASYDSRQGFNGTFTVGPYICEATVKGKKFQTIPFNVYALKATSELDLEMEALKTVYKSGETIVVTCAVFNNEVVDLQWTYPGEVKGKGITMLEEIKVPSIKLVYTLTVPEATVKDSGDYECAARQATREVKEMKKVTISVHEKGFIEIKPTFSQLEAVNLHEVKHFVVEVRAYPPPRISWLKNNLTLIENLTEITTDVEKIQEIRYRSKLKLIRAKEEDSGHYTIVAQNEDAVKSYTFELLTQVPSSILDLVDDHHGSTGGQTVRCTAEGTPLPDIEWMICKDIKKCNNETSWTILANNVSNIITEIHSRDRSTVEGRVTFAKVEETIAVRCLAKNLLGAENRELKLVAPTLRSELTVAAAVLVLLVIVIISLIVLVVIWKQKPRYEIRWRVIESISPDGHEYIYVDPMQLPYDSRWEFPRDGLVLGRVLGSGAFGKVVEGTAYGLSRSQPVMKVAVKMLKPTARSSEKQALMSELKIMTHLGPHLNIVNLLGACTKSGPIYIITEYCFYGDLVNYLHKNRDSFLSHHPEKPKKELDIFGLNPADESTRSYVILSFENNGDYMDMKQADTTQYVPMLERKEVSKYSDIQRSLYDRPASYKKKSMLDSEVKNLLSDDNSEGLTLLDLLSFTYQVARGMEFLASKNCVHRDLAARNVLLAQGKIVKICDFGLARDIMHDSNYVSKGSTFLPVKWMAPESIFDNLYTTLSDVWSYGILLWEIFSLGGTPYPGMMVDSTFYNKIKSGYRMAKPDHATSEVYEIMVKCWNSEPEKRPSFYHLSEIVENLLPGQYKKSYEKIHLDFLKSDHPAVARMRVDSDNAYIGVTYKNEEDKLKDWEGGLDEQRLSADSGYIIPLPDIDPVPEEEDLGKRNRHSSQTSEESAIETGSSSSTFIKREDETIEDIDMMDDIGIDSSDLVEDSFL
Chain of Mitogen-activated protein kinase 14 (Q16539 whole entry): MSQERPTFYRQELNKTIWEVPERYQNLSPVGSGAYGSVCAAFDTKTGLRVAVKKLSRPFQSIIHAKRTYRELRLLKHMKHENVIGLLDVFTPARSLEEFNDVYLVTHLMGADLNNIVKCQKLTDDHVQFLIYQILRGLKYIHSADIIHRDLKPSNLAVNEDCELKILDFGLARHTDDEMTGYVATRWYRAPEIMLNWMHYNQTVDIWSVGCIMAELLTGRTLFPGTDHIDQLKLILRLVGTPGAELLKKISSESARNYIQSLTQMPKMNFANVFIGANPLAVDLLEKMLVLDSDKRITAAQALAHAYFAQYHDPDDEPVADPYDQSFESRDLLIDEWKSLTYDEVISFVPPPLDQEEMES
Chain of Cytochrome P450 2D6 (P10635 whole entry): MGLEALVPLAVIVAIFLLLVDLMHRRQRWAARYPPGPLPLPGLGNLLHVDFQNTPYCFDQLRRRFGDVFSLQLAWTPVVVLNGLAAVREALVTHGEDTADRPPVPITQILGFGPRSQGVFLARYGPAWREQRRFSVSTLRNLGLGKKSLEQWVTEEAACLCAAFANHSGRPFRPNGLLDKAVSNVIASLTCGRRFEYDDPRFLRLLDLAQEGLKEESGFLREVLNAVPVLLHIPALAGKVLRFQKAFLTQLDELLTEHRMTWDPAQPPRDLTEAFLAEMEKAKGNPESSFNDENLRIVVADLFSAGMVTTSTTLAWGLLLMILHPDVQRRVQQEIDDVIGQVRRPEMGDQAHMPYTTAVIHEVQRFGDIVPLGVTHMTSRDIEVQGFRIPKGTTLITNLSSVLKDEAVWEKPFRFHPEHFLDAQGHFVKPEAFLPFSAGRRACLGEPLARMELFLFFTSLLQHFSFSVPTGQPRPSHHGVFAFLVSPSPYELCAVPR

Cc1ccc(C(=O)NC2CC2)cc1-c1cc2cnn(-c3c(F)cccc3F)c2n(C)c1=O
pIC50 [1]: < 4.60 | pKi [2]: 5.46 | AUC(0-inf) [3]: 3990 ng·h/mL | Activity [4]: 5% | inhibition [5]: < 50% | Cmax [6]: 11 nM | pKd [7]: 5.96 | fraction unbound [8]: 0.079 | pKi [9]: 8.60 | AUC(0-t) [10]: 0.18 µM·h | Papp A→B [11]: 27 ×10⁻⁶ cm/s | inhibition [12]: < 50% | Activity [13]: Non-toxic | Activity [14]: Not Active | pKd [15]: 5.96 | fraction unbound [16]: 0.087 | inhibition [17]: < 50% | inhibition [18]: < 50%
